Source: PubChem BioAssay (several laboratories)
HCT116 PTEN-null: growth suppression of PTEN-null HCT116, primary screen, cell-based, CellTiter-Glo | actives 1.2% (n = 140,000) | viability, % at 10 µM | HCT116 PTEN-null viability, 60 h; stronger effect = lower value | AID 827, 2007;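 active = viability at or below a set limit, 4 SD under the median of all tested compounds, cut at about 3.7% in these data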;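 also: PTEN knockout HCT116 line with beta catenin targeted HCT116 as companion control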
L major viab: Leishmania major promastigote growth inhibition, primary screen. AID 1063, 2008. Leishmania major promastigotes, resazurin fluorescence viability. actives 9% (n = 200,000). inhibition, % at 10 µM; in the data active = inhibition above about 50%;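 also: promastigotes grown with compound for 44 hours at 28 °C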
TNAP inh noacc: human TNAP enzyme inhibitors, primary screen, biochemical, luminescent, no phosphate acceptor, uHTS. Alkaline phosphatase, tissue-nonspecific isozyme (Homo sapiens), P05186. purified TNAP, CDP-star luminescence, 30 min. inhibition, % at 20 µM. actives 0.26% (n = 200,000);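 active = tissue-nonspecific alkaline phosphatase inhibition above about 50% at 20 µM in the single-dose screen, limit read from the data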;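 also: 0% = DMSO negative control and 100% = EDTA positive control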
Target sequence (P05186 whole entry, looked up): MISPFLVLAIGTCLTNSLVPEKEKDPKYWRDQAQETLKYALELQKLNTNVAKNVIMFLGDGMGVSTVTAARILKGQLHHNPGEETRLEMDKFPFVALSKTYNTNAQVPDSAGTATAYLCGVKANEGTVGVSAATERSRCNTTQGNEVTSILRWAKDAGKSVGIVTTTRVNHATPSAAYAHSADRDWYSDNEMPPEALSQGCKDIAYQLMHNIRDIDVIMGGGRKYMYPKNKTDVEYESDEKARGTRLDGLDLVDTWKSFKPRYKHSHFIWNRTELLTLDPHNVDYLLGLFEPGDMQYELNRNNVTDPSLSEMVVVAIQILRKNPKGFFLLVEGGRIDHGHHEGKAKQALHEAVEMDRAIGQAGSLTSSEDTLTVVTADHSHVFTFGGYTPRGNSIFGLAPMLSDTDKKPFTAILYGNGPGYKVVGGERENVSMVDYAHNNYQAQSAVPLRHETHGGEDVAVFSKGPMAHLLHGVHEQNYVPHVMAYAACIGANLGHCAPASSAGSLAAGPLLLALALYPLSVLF
TNAP act hiacc: TNAP activators at high phosphate acceptor level, primary screen, biochemical, luminescence, uHTS; Alkaline phosphatase, tissue-nonspecific isozyme (Homo sapiens), P05186; purified TNAP, CDP-star luminescence, 1 M DEA, 30 min; stronger effect = higher value; 0 = EDTA background, 1 = DMSO-only activity; activation factor at 20 µM; 200,000 tested, under 10 active; AID 1136, 2008;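 active = activation factor at least 2 at 20 µM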
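Assay system: human TNAP; Input: enzyme diluted 1/800 final; Reagent: CDP-star luminogenic substrate at 100 µM final; Timing: 30 min, room temperature; Signal: luminescence; Evaluation: TNAP activation factor scaled between EDTA and DMSO control wells.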
TNAP inh hiacc: human TNAP enzyme inhibitors, primary screen, biochemical, luminescent, high phosphate acceptor level, uHTS; purified TNAP, CDP-star luminescence, 1 M DEA; inhibition, % at 20 µM; Alkaline phosphatase, tissue-nonspecific isozyme (Homo sapiens), P05186; actives 0.03% (n = 200,000);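 active = over 50% inhibition of tissue-nonspecific alkaline phosphatase at 20 µM in the single-dose screen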;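 also: plate controls were DMSO wells for no effect and EDTA-quenched wells as full inhibition for full effect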
HCT116 bCat-KO: primary screen for growth suppressors in beta-catenin knockout HCT116 cells (colon tumor, human); actives 1.5% (n = 140,000); viability, % at 10 µM; AID 818, 2007; HCT116 beta-catenin knockout viability, CellTiter-Glo, 60 h; stronger effect = lower value;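 active = viability at or under a set limit, the compound median less 4 SD, cut at about 6% in these data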;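 also: 0% = Hyamine 1622 control at 20 µM and 100% = untreated cell control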
* marks the source's active call; other numbers are inactive results; / = no result given. In the library only some 9.6% were active in any assay of this set; here they are far more common.

SMILES	HCT116 PTEN-null	L major viab	TNAP inh noacc	TNAP act hiacc	TNAP inh hiacc	HCT116 bCat-KO
CN(C[C@@H](CC1CCCCC1)N(C[C@H](Cc1ccccc1)N(CCc1ccccc1)N=O)N=O)N=O	/	7	-7	1	-4	/
CCOC(=O)C1=C(c2ccccc2)NC(=S)NC1c1ccc(Cl)c([N+](=O)[O-])c1 (stereo unspecified)	62	58*	6	1	-4	60
COc1ccc(OCCSc2n[nH]c(N)n2)cc1	94	0	-2	1.1	-5	102
CC(C)(C)Nc1nc(N2CCCC2)nc(N2CCCC2)n1	5	98*	-5	1	-3	7
O=S(=O)(c1ccccc1)N1CCC(N2CCCCCC2)CC1	99	2	-14	1.1	-5	89
Cc1cc(Cl)c(S(=O)(=O)Nc2cccc(O)c2)cc1OCC(N)=O	106	53*	-5	1	1	101
Cc1ccc(CSc2ccc3nnc(-c4ccccn4)n3n2)cc1	/	2	-6	1	-2	/
Cc1onc(-c2ccccc2Cl)c1C(=O)N1CC(C)OC(C)C1 (stereo unspecified)	98	3	-11	1	-4	98
CCOC(=O)C1=C(CNCc2ccc(C)cc2)NC(=O)NC1c1cc(C)ccc1C (stereo unspecified)	87	100*	3	1	-3	91
Cc1cccc(S(=O)(=O)c2c(C)cc(C)nc2Cl)c1	/	14	-4	1	1	/
O=[N+]([O-])c1cccc(N2Cc3ccccc3C2)c1	/	-2	-9	1	-1	/
CCN1CCN(C(=S)c2ccc(Br)cc2)CC1	105	85*	-4	1	-3	99
Cc1cccc(N2CCN(C(=S)Nc3ccc4nc(N5CCN(C)CC5)cc(C)c4c3)CC2)c1C	/	101*	-8	1	-3	/
COc1ccc(CN2CCNC(=O)C2CC(=O)NC2Cc3ccccc3C2)c(OC)c1 (stereo unspecified)	/	-6	-8	1	-2	/
CC1(C)Oc2ccc(C(=O)NC3CCCC3)cc2N(CC(=O)NC2CCCCC2)C1=O	96	-7	-12	1	5	90
CC1(C)CC(=O)C(CCC(=O)c2ccccc2)C(C)(C)N1 (stereo unspecified)	91	90*	-13	1	-2	92
Cn1nnnc1Sc1ncnc2scc(-c3ccccc3)c12	9	70*	-10	1.1	-6	13
O=[N+]([O-])c1cc(CN2CCN(c3ccccc3)CC2)c(O)c2ncccc12	/	100*	18	0.9	13	/
O=C1CC(/C=C/c2ccccc2)=Nc2ccccc2N1	/	84*	-3	1	1	/
Cc1ccc2c(CN3CCN(C(=O)c4ccco4)CC3)cc(=O)oc2c1C	/	6	-7	1	-5	/
Cc1cccc(NS(=O)(=O)c2ccc3c(c2)Cc2cc(S(=O)(=O)Nc4cccc(C)c4C)ccc2-3)c1C	6	33	-11	1	3	30
Cc1cc(C)c(S(=O)(=O)N2CCCOC2CNC(=O)C(=O)NCCc2c[nH]c3ccccc23)c(C)c1 (stereo unspecified)	81	93*	-17	1	-3	79
N#CCCN(Cc1ccccc1)C(=S)NC(=O)c1ccccc1	34	6	4	1	-1	39
CC1(C)Cc2c(c(N3CCOCC3)nc3sc4c(NN)ncnc4c23)CS1	4	97*	4	1	-4	2.8*
CCN1CCc2nc(NC(=O)CC(c3ccccc3)c3ccccc3)sc2C1	84	56*	3	1	-2	92
SMILES	HCT116 PTEN-null	L major viab	TNAP inh noacc	TNAP act hiacc	TNAP inh hiacc	HCT116 bCat-KO
CCN1C(=O)c2cccc3c(S(=O)(=O)Nc4ccncc4)ccc1c23	98	-3	-9	1.1	-10	99
Cc1ccc(SC(C)C(=O)Nc2ccncc2)cc1 (stereo unspecified)	90	93*	-12	1.1	-7	100
O=C(Nc1nc(-c2ccccc2)cs1)c1ccc2c(c1)S(=O)(=O)c1ccccc1C2=O	2.5*	-4	-8	0.9	9	4.0*
C=CCN1C(=O)C(O)(CC(=O)c2ccc(OC)cc2OC)c2cc(Br)ccc21 (stereo unspecified)	81	74*	-13	1	-3	74
Cn1cc(CN2CCCC(CO)(Cc3cccc(Cl)c3)C2)cn1 (stereo unspecified)	/	81*	-12	1.1	-7	/
Cc1ccc(S(=O)(=O)c2cnc(-c3ccccc3)nc2N2CCN(C)CC2)cc1	/	11	-5	1.1	-8	/
Clc1nc(CN2CCOCC2)nc2sc3c(c12)CCC3	/	5	-14	1	-4	/
C[n+]1ccc(/C=C/c2ccccc2O)c2ccccc21	/	99*	44	0.6	43	/
COc1ccc(-c2cnnn2-c2ccc(NC(=O)c3ccc(S(=O)(=O)N4CCCCC4)cc3)cc2)cc1OC	73	96*	-5	1	0	76
Cc1ccc(S(=O)(=O)N(C)C)cc1NC(=S)N1CCN(Cc2ccc3c(c2)OCO3)CC1	/	84*	-23	1.1	-5	/
COc1ccccc1NC(=S)N1CCN(Cc2ccc3c(c2)OCO3)CC1	97	96*	-13	1	1	87
CCOC(=O)/C(C#N)=C/c1c[nH]c2ccccc12	89	-2	3	1	0	88
Cn1ccnc1SCC(=O)Nc1cccc(S(=O)(=O)N2CCCCCC2)c1	/	0	-8	1	-3	/
COc1cc(/C=C2\SC(=Nc3ccc(N4CCOCC4)cc3)N(C)C2=O)ccc1OC(C)C(=O)O (stereo unspecified)	86	-1	-12	0.9	5	93
CCOC(=O)c1cnc2c(OC)cccc2c1NCc1cccnc1	/	19	-5	1.1	-6	/
CC(=O)Nc1ccc(C(=O)Nc2nc(-c3ccccn3)cs2)cc1	/	64*	-43	1	-2	/
CCCCNC(=O)C1c2ccccc2Oc2ccccc21	/	-4	-8	1	-4	/
CCOC(=O)c1cc(C)n(Cc2ccccc2)c1C	98	2	-15	1.1	-6	94
CCN(C(=O)CN1CCN(c2cccc(C(F)(F)F)c2)CC1)c1c(N)n(Cc2ccccc2)c(=O)[nH]c1=O	/	-4	-13	1	-3	/
